Shown are actives, neighbours in structure and some others; about 3.5% of the full set was active somewhere.
MrgX1 antag = human MrgX1 receptor antagonism, primary screen; Q96LB2; MRGX1-HEK293 calcium flux, Fluo-4, BAM8-22 antagonism; stronger effect = lower value; B-score at 10 µM; hit rate 1.3% among 310,000; AID 588676;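 active = calcium-response B-score plate-corrected more than 3 library SD below zero, starting fluorescence within 5 deviations, no agonist response on first addition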;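 also: peak minus trough fluorescence over baseline after final BAM8-22 challenge near maximal dose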
Target sequence (Q96LB2 whole entry, looked up): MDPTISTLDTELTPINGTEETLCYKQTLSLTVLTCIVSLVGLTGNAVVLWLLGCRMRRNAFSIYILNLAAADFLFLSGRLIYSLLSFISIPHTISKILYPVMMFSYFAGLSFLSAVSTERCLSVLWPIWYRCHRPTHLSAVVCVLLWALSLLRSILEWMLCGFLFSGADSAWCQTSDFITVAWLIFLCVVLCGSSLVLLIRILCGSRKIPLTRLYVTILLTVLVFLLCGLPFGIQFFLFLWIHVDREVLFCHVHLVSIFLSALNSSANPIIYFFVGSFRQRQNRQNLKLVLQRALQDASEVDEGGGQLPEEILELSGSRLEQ
RGS4 block = inhibitors of human RGS4 | P49798 | HEK293 M3R/RGS4 inducible, Fluo-4 calcium flux; stronger effect = higher value; triggered by carbachol at its EC20 | B-score at 10 µM | hit rate 0.45% among 310,000;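 active = B-score, a plate-corrected calcium signal, over three deviations above library mean, with baseline fluorescence within five deviations of library mean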;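 also: RGS4 expression induced by doxycycline in cells with stable M3 receptor; B-score is computed from the integrated fluorescence ratio over baseline after carbachol; higher B-score means a larger calcium signal and so more RGS4 inhibition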
Target sequence (P49798 whole entry, looked up): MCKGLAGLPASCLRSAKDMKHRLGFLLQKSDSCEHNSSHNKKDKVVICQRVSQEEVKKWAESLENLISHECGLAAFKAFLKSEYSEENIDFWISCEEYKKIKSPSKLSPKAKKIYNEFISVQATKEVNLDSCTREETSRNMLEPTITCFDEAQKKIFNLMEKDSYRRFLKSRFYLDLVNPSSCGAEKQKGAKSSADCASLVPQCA
RGS4 pot = potentiators or activators of RGS4. HEK293 M3R/inducible RGS4, carbachol calcium flux Fluo4; stronger effect = lower value. B-score at 10 µM. hit rate 0.92% among 310,000. AID 463111;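 active = B-score of the integrated calcium signal more than 4 SD below the library mean, with starting fluorescence not abnormally high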;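 also: negative B-score means reduced calcium response which marks RGS4 activation or potentiation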
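System – HEK293 FlpIn-TREx cells, stable M3R, doxycycline-inducible RGS4 · Reagent – ECmax carbachol challenge · Times – compound preincubation 20 min at room temperature before agonist · Technique – Fluo4 fluorescence kinetic imaging of calcium · Measure – B score of integrated Fluo4 ratio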
MrgX1 agonist = agonists of human MrgX1 receptor; Q96LB2; MrgX1-HEK293 cells, Fluo-4 calcium fluorescence, agonist mode; stronger effect = higher value; B-score at 10 µM; hit rate 0.44% among 310,000; AID 588627;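 active = calcium response B-score plate-corrected fluorescence ratio at least 3 library SD, with starting fluorescence B-score inside 5 SD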
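Assay system: stable human MrgX1 HEK293 cell line. Quantity: 15,000 cells per well. Schedule: cells plated overnight, dye loaded 0.5 h 37 °C, 0.5 h room temperature. Detection: Fluo-4 NW calcium-flux fluorescence, kinetic read. Read-out basis: peak-minus-minimum fluorescence over baseline, converted to B scores. Control set: positive and negative control wells on each plate.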
MrgX1 PAM = human MrgX1 positive allosteric modulation, primary screen; MrgX1-HEK293, Fluo-4 calcium flux, FDSS; stronger effect = higher value; Q96LB2; hit rate 0.63% among 310,000; AID 588675; B-score at 10 µM;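 active = plate-corrected calcium response at least 3 library SD above typical, normal starting fluorescence, not activating the receptor alone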;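 also: compound read alongside a low EC10 to EC30 dose of BAM8-22 agonist; peak minus trough fluorescence over baseline measured at the second addition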
RGS4 block valid = RGS4 inhibitor validation; shares compounds with RGS4 block; HEK293 M3R/RGS4, carbachol calcium Fluo-4 fluorescence; carbachol added at its EC20; 0 = buffer wells, 100 = carbachol control; calcium response, % at 10 µM; hit rate 65% among 1,700; AID 492999;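 active = duplicate-averaged calcium response above the buffer-only control mean plus 5 SD of those controls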;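 also: integrated fluorescence ratio F max minus min over baseline F0; higher response in RGS4-induced cells means RGS4 inhibition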
M3R Ca ctr = checks RGS4 inhibitor effects in non-induced HEK293 M3R cells; shares compounds with RGS4 block; hit rate 20% among 1,900; activity (percent), % at 10 µM; carbachol calcium Fluo-4; submaximal (EC20) carbachol stimulus; buffer wells 0%, carbachol control wells 100%; call rule not given here;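 also: RGS4 induction absent so cells express M3R without RGS4; higher means more calcium signal and flags a non-specific hit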
M3R basal Ca ctr = second RGS4 inhibitor counter-screen in uninduced cells lacking carbachol. HEK293 M3R/RGS4 non-induced, Fluo-4 calcium, no carbachol; normalised: buffer wells 0%, carbachol wells 100%. shares compounds with RGS4 block. hit rate 22% among 1,900. calcium response (agonist-mode artifact), % at 10 µM;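 active = duplicate-averaged calcium rise in uninduced cells above buffer wells' mean plus 5 SD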
* hit, by the source's call; i = inactive; / = not tested or not shown.

SMILES	MrgX1 antag	RGS4 block	RGS4 pot	MrgX1 agonist	MrgX1 PAM	RGS4 block valid	M3R Ca ctr	M3R basal Ca ctr
Cc1ccc(-c2nc3cnccn3c2Nc2c(C)cccc2C)o1	i	6.3*	i	i	i	8.0%*	i	26%*
O=C(CSc1nc2ccccc2[nH]1)Nc1nc(-c2ccc(Br)cc2)cs1	i	6.6*	i	i	i	6.0%*	i	i
CCCCNC(=S)N(CCO)Cc1cc2cc3c(cc2[nH]c1=O)OCCO3	i	i	i	i	i	i	i	i
CC(=O)n1nc(-c2ccccc2)nc1NCc1cccs1	i	i	i	i	i	/	/	/
CCOCCn1c(N2CCCC2)nc2c1c(=O)[nH]c(=O)n2C	i	i	i	i	i	/	/	/
Cc1ccc(-c2nc3ccc([N+](=O)[O-])cc3[nH]2)cc1	i	i	i	i	i	/	/	/
COc1ccc(C(=O)N2CCCc3ccccc32)cc1	i	i	i	i	i	/	/	/
Cc1ccc(C(=O)O)cc1NC(=S)NC(=O)c1ccc(-c2ccc(Cl)cc2)o1	i	i	i	i	i	/	i	i
Cc1ccc(S(=O)(=O)N2[C@@H](c3ccc(Cl)cc3)C(C(=O)O)=CC[C@H]2c2ccc3c(c2)OCO3)cc1	i	/	/	i	i	/	/	/
CC1Cc2ccccc2N1S(=O)(=O)c1cccc(C(=O)NCCCO)c1 (stereo not given)	i	i	i	i	i	/	/	/
COc1ccc(Nc2nc(N3CCCCC3)nc(N3CCCCC3)n2)c(OC)c1	i	5.5*	i	i	i	9.0%*	i	i
COc1cc(NC(=O)Nc2ccc(Cl)c(Cl)c2)c(C(=O)O)cc1OC	i	i	i	i	i	/	/	/
O=[N+]([O-])/C=C/c1cn(Cc2ccc(F)cc2)c2ccccc12	i	6*	i	i	7.4*	42%*	i	68%*
Cc1ccc(/C=C2/NC(=O)N(Cc3ccccc3)C2=O)o1	i	5*	i	i	i	i	i	36%*
Cc1cnc(Sc2ncccc2[N+](=O)[O-])nc1	i	i	i	i	i	/	/	/
O=C(CNC(=O)c1ccccc1F)NCCOc1ccccc1Cl	i	i	i	i	i	/	/	/
CC1=NN(c2ccc(Cl)cc2)C(=O)/C1=C\c1cccn1-c1ccc(S(N)(=O)=O)cc1	i	4.9*	i	i	i	43%*	42%*	i
O=C(NCc1cccc(Cl)c1)c1ccc(S(=O)(=O)Nc2cccc(C(F)(F)F)c2)cc1	i	i	i	i	i	i	i	i
COc1ccc(S(=O)(=O)NCC(=O)NCc2cc(=O)n(C)c(=O)n2C)cc1C	i	i	i	i	i	/	/	/
CC(=O)/C(=N/Nc1cccc(C)c1)N1CCOCC1	i	18*	i	i	i	10%*	58%*	i
Cc1ccc2cc(CN(C(=O)c3ccco3)c3ccccc3C)c(=O)[nH]c2c1	i	i	i	i	i	i	i	i
COc1ccc(C2C(C(N)=O)=C(C)Nc3nc(CCCO)nn32)cc1OC (stereo not given)	i	i	i	i	i	/	/	/
Cc1ccc(NCc2ccccc2O)cc1	i	i	i	i	i	/	/	/
Cc1[nH]nc(N)c1N=Nc1ccc(Br)cc1	i	17*	i	i	i	20%*	i	i
O=C(O)c1ccc(Nc2nc(-c3cc4ccccc4oc3=O)cs2)cc1O	/	15*	i	/	/	40%*	i	12%*
SMILES	MrgX1 antag	RGS4 block	RGS4 pot	MrgX1 agonist	MrgX1 PAM	RGS4 block valid	M3R Ca ctr	M3R basal Ca ctr
COc1ccc(NC(=O)CN(C)C(=O)c2cc(C)on2)cc1	i	i	i	i	i	/	/	/
CC1=NN(c2ccc(C)cc2C)C(=O)C1C(c1cccc(O)c1)C1C(=O)N(c2ccc(C)cc2C)N=C1C (stereo not given)	i	5.3*	i	i	i	14%*	50%*	i
COc1ccc(OC)c(S(=O)(=O)N2CCC(C(=O)N3CCOCC3)CC2)c1	i	i	i	i	i	i	i	i
CCN(CC(=O)NCc1cccs1)C(=O)CCC(=O)c1ccc(F)cc1	i	i	i	i	i	/	/	/
COc1cc(OC)c(NS(=O)(=O)c2cc(Br)cnc2N)cc1Cl	i	i	i	i	i	/	/	/
O=C(N/N=C/c1cc([N+](=O)[O-])ccc1O)NC12CC3CC(CC(C3)C1)C2	i	7.9*	i	i	i	12%*	i	i
C(=N\Nc1nc(N2CCCCC2)nc(N2CCCCC2)n1)/c1c[nH]c2ccccc12	i	i	i	i	i	/	/	/
O=C(CC1Nc2cccc3cccc(c23)NC1=O)Nc1ccccc1 (stereo not given)	i	i	i	i	i	/	i	i
Cc1nc(NCCCn2ccnc2)c2ccccc2n1	i	i	i	i	i	/	/	/
CCOC(=O)c1cc2c(ccn2C)n1Cc1ccc(Cl)cc1	i	i	i	i	i	/	/	/
COc1cc(C2C(C#N)=C(N)Oc3cc(O)ccc32)cc(OC)c1OC (stereo not given)	i	i	i	i	i	/	/	/
O=C(CCCCCNC(=O)N1CCn2c1nc1ccccc12)NCc1ccc(F)cc1	i	i	i	i	i	/	/	/
CC(C)N1CCN(Cc2ccc(-c3ccccc3)cc2)CC1CCO (stereo not given)	i	i	i	i	i	/	/	/
Cc1ccc(C)c(NC(=O)NCCN2CCCCC2)c1	i	i	i	i	i	/	/	/
Brc1ccccc1C1CC(c2ccccc2)=Nc2ccccc2N1 (stereo not given)	i	i	i	i	i	/	/	/
O=C1c2cccc3cc([N+](=O)[O-])cc(c23)C(=O)N1c1ccccc1O	i	5.1*	i	i	i	14%*	i	i

High-throughput results: PubChem, Johns Hopkins Ion Channel Center
